Columns and labels:
[1] = biological target: T1, Melanocortin receptor 3 (Mus musculus, UniProt P33033); experiment: Agonist activity at mouse MC3 receptor expressed in HEK293 cells after 6 hrs by cAMP-based beta-galactosidase reporter gene assay; assay type: functional, cell-based
Procedure, shortened: (§1)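 HEK-293 cells stably expressing the mouse receptor, kept in DMEM with 10% fetal calf serum, transfected with CRE/β-galactosidase reporter. Efficacy is relative to NDP-MSH on the same plate. EC50 is the mean of duplicate wells from three or more independent experiments, fitted by nonlinear least squares.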

[2] = biological target: Melanocyte-stimulating hormone receptor (Mus musculus, UniProt Q01727); experiment: Agonist activity at mouse MC1 receptor expressed in HEK293 cells after 6 hrs by cAMP-based beta-galactosidase reporter gene assay; assay type: functional, cell-based; procedure, shortened: as §1
[3] = biological target: Melanocortin receptor 5 (Mus musculus, UniProt P41149); experiment: Agonist activity at mouse MC5 receptor expressed in HEK293 cells after 6 hrs by cAMP-based beta-galactosidase reporter gene assay; assay type: functional, cell-based; procedure, shortened: as §1
[4] = biological target: Melanocortin receptor 4 (Mus musculus, UniProt P56450); experiment: Agonist activity at mouse MC4 receptor expressed in HEK293 cells after 6 hrs by cAMP-based beta-galactosidase reporter gene assay; assay type: functional, cell-based; procedure, shortened: as §1
[5] = biological target: Melanocortin receptor 3 (Mus musculus) (UniProt P33033); experiment: Partial agonist activity at mouse MC3 receptor expressed in HEK293 cells at 10^-4 M to 10^-12 M after 6 hrs by cAMP-based beta-galactosidase reporter gene assay; assay type: functional, cell-based
Procedure, shortened: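 In the mMC3R HEK-293 CRE/β-galactosidase reporter assay, cells were exposed 6 h to peptide at 10^-4 to 10^-12 M in IBMX/BSA medium. Maximal efficacy is expressed relative to NDP-MSH run on the same plate.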

[6] = biological target: T1, Melanocortin receptor 3; experiment: Antagonist activity at mouse MC3 receptor expressed in HEK293 cells after 6 hrs by cAMP-based beta-galactosidase reporter gene assay; assay type: functional, cell-based; conditions: read-out: pA2 (converted)
[7] = species: Mus musculus; experiment: Selectivity for mouse MC3 receptor over mouse MC4 receptor

T1 sequence (P33033 whole entry): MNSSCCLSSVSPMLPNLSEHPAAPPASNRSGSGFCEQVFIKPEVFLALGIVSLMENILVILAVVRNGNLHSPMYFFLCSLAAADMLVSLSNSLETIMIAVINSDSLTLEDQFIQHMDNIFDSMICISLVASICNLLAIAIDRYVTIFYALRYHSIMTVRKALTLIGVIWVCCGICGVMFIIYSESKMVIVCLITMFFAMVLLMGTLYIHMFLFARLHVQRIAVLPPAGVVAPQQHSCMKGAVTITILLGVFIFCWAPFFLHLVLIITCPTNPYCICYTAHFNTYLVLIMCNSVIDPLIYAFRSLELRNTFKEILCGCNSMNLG
Chain of Melanocortin receptor 3 (Mus musculus) (P33033 whole entry): as above
Chain of Melanocortin receptor 5 (P41149 whole entry): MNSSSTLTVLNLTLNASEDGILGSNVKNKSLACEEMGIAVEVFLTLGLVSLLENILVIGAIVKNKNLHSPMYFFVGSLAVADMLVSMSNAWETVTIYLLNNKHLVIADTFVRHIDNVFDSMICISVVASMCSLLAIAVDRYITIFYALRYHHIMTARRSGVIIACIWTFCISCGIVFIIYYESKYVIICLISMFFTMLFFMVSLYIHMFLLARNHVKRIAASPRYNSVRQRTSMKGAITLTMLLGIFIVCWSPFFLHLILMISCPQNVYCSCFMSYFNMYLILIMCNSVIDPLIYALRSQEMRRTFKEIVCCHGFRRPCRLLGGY
Chain of Melanocyte-stimulating hormone receptor (Q01727 whole entry): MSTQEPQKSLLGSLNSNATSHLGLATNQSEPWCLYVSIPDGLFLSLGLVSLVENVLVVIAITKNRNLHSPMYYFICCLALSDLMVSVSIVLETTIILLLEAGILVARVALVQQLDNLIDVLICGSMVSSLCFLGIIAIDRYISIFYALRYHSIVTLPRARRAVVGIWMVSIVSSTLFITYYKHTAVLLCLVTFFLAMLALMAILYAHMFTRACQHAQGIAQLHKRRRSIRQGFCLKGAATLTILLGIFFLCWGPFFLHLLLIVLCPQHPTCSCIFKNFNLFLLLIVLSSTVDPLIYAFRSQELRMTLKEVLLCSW
Chain of Melanocortin receptor 4 (P56450 whole entry): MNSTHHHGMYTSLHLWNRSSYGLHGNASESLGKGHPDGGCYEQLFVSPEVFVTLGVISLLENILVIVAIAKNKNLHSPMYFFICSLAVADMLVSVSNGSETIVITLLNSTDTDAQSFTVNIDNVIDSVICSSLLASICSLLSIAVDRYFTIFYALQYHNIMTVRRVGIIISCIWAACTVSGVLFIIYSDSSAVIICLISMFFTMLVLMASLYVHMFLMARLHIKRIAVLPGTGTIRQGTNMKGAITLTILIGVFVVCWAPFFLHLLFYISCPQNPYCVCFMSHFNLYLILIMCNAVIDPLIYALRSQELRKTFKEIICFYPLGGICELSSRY

Row | SMILES | EC50 [1] [nM] | also measured
1 | C[C@@H]1NC(=O)[C@H](CC(N)=O)NC(=O)[C@H](C)N2C[C@H](CCCNC(=N)N)NC(=O)[C@@H](CSCC2=O)NC(=O)[C@@H](Cc2ccccc2)NC(=O)[C@H](Cc2cnc[nH]2)NC(=O)[C@@H](NC(=O)[C@@H](N)Cc2ccc(O)cc2)CSSC[C@@H](C(=O)N[C@@H](Cc2ccc(O)cc2)C(N)=O)NC(=O)[C@H](Cc2ccccc2)NC1=O | 2230 | –
2 | C[C@@H]1NC(=O)[C@@H](NC(=O)[C@@H](N)Cc2ccc(O)cc2)CSSC[C@@H](C(=O)N[C@@H](Cc2ccc(O)cc2)C(N)=O)NC(=O)[C@H](Cc2ccccc2)NC(=O)[C@H](C)NC(=O)[C@H](CC(N)=O)NC(=O)[C@H](Cc2c[nH]c3ccccc23)N2C[C@H](CCCNC(=N)N)NC(=O)[C@@H](CSCC2=O)NC(=O)[C@@H](Cc2ccccc2)NC1=O | 4020 | –
3 | C[C@@H]1NC(=O)[C@H](CC(N)=O)NC(=O)[C@H](Cc2c[nH]c3ccccc23)N2C[C@H](C)NC(=O)[C@@H](CSCC2=O)NC(=O)[C@@H](Cc2ccccc2)NC(=O)[C@H](Cc2cnc[nH]2)NC(=O)[C@@H](NC(=O)[C@@H](N)Cc2ccc(O)cc2)CSSC[C@@H](C(=O)N[C@@H](Cc2ccc(O)cc2)C(N)=O)NC(=O)[C@H](Cc2ccccc2)NC1=O | 8070 | –
4 | C[C@@H]1NC(=O)[C@H](CC(N)=O)NC(=O)[C@H](Cc2c[nH]c3ccccc23)N2C[C@H](CCCNC(=N)N)NC(=O)[C@@H](CSCC2=O)NC(=O)[C@@H](Cc2ccccc2)NC(=O)[C@@H]2CCCN2C(=O)[C@@H](NC(=O)[C@@H](N)Cc2ccc(O)cc2)CSSC[C@@H](C(=O)N[C@@H](Cc2ccc(O)cc2)C(N)=O)NC(=O)[C@H](Cc2ccccc2)NC1=O | 1900 | –
5 | C[C@@H]1NC(=O)[C@H](CC(N)=O)NC(=O)[C@H](Cc2c[nH]c3ccccc23)N2C[C@H](CCCNC(=N)N)NC(=O)[C@@H](CSCC2=O)NC(=O)[C@@H](Cc2ccccc2)NC(=O)[C@H](Cc2ccccc2)NC(=O)[C@@H](NC(=O)[C@@H](N)Cc2ccc(O)cc2)CSSC[C@@H](C(=O)N[C@@H](Cc2ccc(O)cc2)C(N)=O)NC(=O)[C@H](Cc2ccccc2)NC1=O | 4500 | –
6 | C[C@@H]1NC(=O)[C@H](Cc2cnc[nH]2)NC(=O)[C@@H](NC(=O)[C@@H](N)Cc2ccc(O)cc2)CSSC[C@@H](C(=O)N[C@@H](Cc2ccc(O)cc2)C(N)=O)NC(=O)[C@H](Cc2ccccc2)NC(=O)[C@H](C)NC(=O)[C@H](CC(N)=O)NC(=O)[C@H](Cc2c[nH]c3ccccc23)N2C[C@H](CCCN=C(N)N)NC(=O)[C@@H](CSCC2=O)NC1=O | 7720 | EC50 [2]: 12500 nM; EC50 [3]: 7700 nM; EC50 [4]: 20100 nM
7 | C[C@@H]1NC(=O)[C@H](CC(N)=O)NC(=O)[C@H](Cc2c[nH]c3ccccc23)N2C[C@H](CCCN=C(N)N)NC(=O)[C@@H](CSCC2=O)NC(=O)[C@@H]2CCCN2C(=O)[C@H](Cc2cnc[nH]2)NC(=O)[C@@H](NC(=O)[C@@H](N)Cc2ccc(O)cc2)CSSC[C@@H](C(=O)N[C@@H](Cc2ccc(O)cc2)C(N)=O)NC(=O)[C@H](Cc2ccccc2)NC1=O | 10300 | –
8 | C[C@@H]1NC(=O)[C@H](CC(N)=O)NC(=O)[C@H](Cc2c[nH]c3ccccc23)N2C[C@H](CCCCN)NC(=O)[C@@H](CSCC2=O)NC(=O)[C@@H](Cc2ccccc2)NC(=O)[C@H](Cc2cnc[nH]2)NC(=O)[C@@H](NC(=O)[C@@H](N)Cc2ccc(O)cc2)CSSC[C@@H](C(=O)N[C@@H](Cc2ccc(O)cc2)C(N)=O)NC(=O)[C@H](Cc2ccccc2)NC1=O | 2540 | –
9 | C[C@@H]1NC(=O)[C@H](CC(N)=O)NC(=O)[C@H](Cc2c[nH]c3ccccc23)N2C[C@H](CCCNC(=N)N)NC(=O)[C@@H](CSCC2=O)NC(=O)[C@@H](Cc2ccc3ccccc3c2)NC(=O)[C@H](Cc2cnc[nH]2)NC(=O)[C@@H](NC(=O)[C@@H](N)Cc2ccc(O)cc2)CSSC[C@@H](C(=O)N[C@@H](Cc2ccc(O)cc2)C(N)=O)NC(=O)[C@H](Cc2ccccc2)NC1=O | – | Emax [5]: 20%
10 | C[C@@H]1NC(=O)[C@H](CC(N)=O)NC(=O)[C@H](Cc2c[nH]c3ccccc23)N2C[C@H](CCCN=C(N)N)NC(=O)[C@@H](CSCC2=O)NC(=O)[C@@H](Cc2ccc3ccccc3c2)NC(=O)[C@H](Cc2cnc[nH]2)NC(=O)[C@@H](NC(=O)[C@@H](N)Cc2ccc(O)cc2)CSSC[C@@H](C(=O)N[C@@H](Cc2ccc(O)cc2)C(N)=O)NC(=O)[C@H](Cc2ccccc2)NC1=O | – | Kb [6]: 25.1 nM
11 | C[C@@H]1NC(=O)[C@H](CC(N)=O)NC(=O)[C@H](Cc2c[nH]c3ccccc23)N2C[C@H](CCCNC(=N)N)NC(=O)[C@@H](CSCC2=O)NC(=O)[C@@H](Cc2ccc(-c3ccccc3)cc2)NC(=O)[C@H](Cc2cnc[nH]2)NC(=O)[C@@H](NC(=O)[C@@H](N)Cc2ccc(O)cc2)CSSC[C@@H](C(=O)N[C@@H](Cc2ccc(O)cc2)C(N)=O)NC(=O)[C@H](Cc2ccccc2)NC1=O | – | Kb [6]: 0.126 nM; Emax [5]: 10%; Selectivity ratio [7]: 5800

Continued, in another order:

Row | EC50 [1] [nM] | SMILES | also measured
12 | 230 | C[C@@H]1NC(=O)[C@H](CC(N)=O)NC(=O)[C@H](Cc2ccc(-c3ccccc3)cc2)N2C[C@H](CCCN=C(N)N)NC(=O)[C@@H](CSCC2=O)NC(=O)[C@@H](Cc2ccccc2)NC(=O)[C@H](Cc2cnc[nH]2)NC(=O)[C@@H](NC(=O)[C@@H](N)Cc2ccc(O)cc2)CSSC[C@@H](C(=O)N[C@@H](Cc2ccc(O)cc2)C(N)=O)NC(=O)[C@H](Cc2ccccc2)NC1=O | –
13 | 200 | C[C@@H]1NC(=O)[C@H](CC(N)=O)NC(=O)[C@H](Cc2ccc3ccccc3c2)N2C[C@H](CCCNC(=N)N)NC(=O)[C@@H](CSCC2=O)NC(=O)[C@@H](Cc2ccccc2)NC(=O)[C@H](Cc2cnc[nH]2)NC(=O)[C@@H](NC(=O)[C@@H](N)Cc2ccc(O)cc2)CSSC[C@@H](C(=O)N[C@@H](Cc2ccc(O)cc2)C(N)=O)NC(=O)[C@H](Cc2ccccc2)NC1=O | –
14 | 190 | C[C@@H]1NC(=O)[C@H](CC(N)=O)NC(=O)[C@H](Cc2c[nH]c3ccccc23)N2C[C@H](CCCNC(=N)N)NC(=O)[C@@H](CSCC2=O)NC(=O)[C@@H](Cc2cccc3ccccc23)NC(=O)[C@H](Cc2cnc[nH]2)NC(=O)[C@@H](NC(=O)[C@@H](N)Cc2ccc(O)cc2)CSSC[C@@H](C(=O)N[C@@H](Cc2ccc(O)cc2)C(N)=O)NC(=O)[C@H](Cc2ccccc2)NC1=O | –
15 | 49 | C[C@@H]1NC(=O)[C@H](CC(N)=O)NC(=O)[C@H](Cc2c[nH]c3ccccc23)N2C[C@H](CCCNC(=N)N)NC(=O)[C@@H](CSCC2=O)NC(=O)[C@@H](Cc2ccc(I)cc2)NC(=O)[C@H](Cc2cnc[nH]2)NC(=O)[C@@H](NC(=O)[C@@H](N)Cc2ccc(O)cc2)CSSC[C@@H](C(=O)N[C@@H](Cc2ccc(O)cc2)C(N)=O)NC(=O)[C@H](Cc2ccccc2)NC1=O | –
16 | 1.7 | C[C@@H]1NC(=O)[C@H](CC(N)=O)NC(=O)[C@H](Cc2c[nH]c3ccccc23)NC(=O)[C@H](CCCN=C(N)N)NC(=O)[C@@H](Cc2ccccc2)NC(=O)[C@H](Cc2cnc[nH]2)NC(=O)[C@@H](NC(=O)[C@@H](N)Cc2ccc(O)cc2)CSSC[C@@H](C(=O)N[C@@H](Cc2ccc(O)cc2)C(N)=O)NC(=O)[C@H](Cc2ccccc2)NC1=O | EC50 [2]: 0.3 nM; EC50 [3]: 1.45 nM; EC50 [4]: 0.17 nM
17 | 324 | C[C@@H]1NC(=O)[C@H](CC(N)=O)NC(=O)[C@H](Cc2c[nH]c3ccccc23)N2C[C@H](CCCN=C(N)N)NC(=O)[C@@H](CSCC2=O)NC(=O)[C@@H](Cc2ccccc2)NC(=O)[C@H](Cc2cnc[nH]2)NC(=O)[C@@H](NC(=O)[C@@H](N)Cc2ccc(O)cc2)CSSC[C@@H](C(=O)N[C@@H](Cc2ccc(O)cc2)C(N)=O)NC(=O)[C@H](Cc2ccccc2)NC1=O | –
18 | 180 | C[C@@H]1NC(=O)[C@H](CC(N)=O)NC(=O)[C@@H](Cc2ccc3ccccc3c2)N2C[C@H](CCCNC(=N)N)NC(=O)[C@@H](CSCC2=O)NC(=O)[C@@H](Cc2ccccc2)NC(=O)[C@H](Cc2cnc[nH]2)NC(=O)[C@@H](NC(=O)[C@@H](N)Cc2ccc(O)cc2)CSSC[C@@H](C(=O)N[C@@H](Cc2ccc(O)cc2)C(N)=O)NC(=O)[C@H](Cc2ccccc2)NC1=O | –
19 | 1830 | C[C@@H]1NC(=O)[C@H](CC(N)=O)NC(=O)[C@H](Cc2c[nH]c3ccccc23)N2C[C@H](CCCCNC(=N)N)NC(=O)[C@@H](CSCC2=O)NC(=O)[C@@H](Cc2ccccc2)NC(=O)[C@H](Cc2cnc[nH]2)NC(=O)[C@@H](NC(=O)[C@@H](N)Cc2ccc(O)cc2)CSSC[C@@H](C(=O)N[C@@H](Cc2ccc(O)cc2)C(N)=O)NC(=O)[C@H](Cc2ccccc2)NC1=O | –
